From PubChem BioAssay
TAAR1 agonist: human TAAR1 agonism | Q96RJ0 | CHO RD-HGA16 TAAR1, Fluo-8 calcium fluorescence; vehicle wells 0%, saturating PEA agonist 100% | activation, % at 3 µM | 360,000 tested, 0.99% active | AID 624467;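 active = activation above the mean activation of all test compounds in the run plus 3 SD, cut at about 38% in these data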
Target sequence (Q96RJ0 whole entry, looked up): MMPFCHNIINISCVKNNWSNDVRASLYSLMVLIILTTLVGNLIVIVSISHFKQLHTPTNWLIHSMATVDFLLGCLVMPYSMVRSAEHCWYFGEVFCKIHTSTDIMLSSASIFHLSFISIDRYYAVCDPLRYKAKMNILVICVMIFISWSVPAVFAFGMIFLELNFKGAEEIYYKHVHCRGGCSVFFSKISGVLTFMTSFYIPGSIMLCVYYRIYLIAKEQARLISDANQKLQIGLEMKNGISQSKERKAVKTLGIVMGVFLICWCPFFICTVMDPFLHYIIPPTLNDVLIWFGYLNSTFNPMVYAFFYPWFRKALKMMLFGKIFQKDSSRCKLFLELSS
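Benchmarks: low control DMSO, high control PEA (EC100); System: CHO RD-HGA16 cells carrying human TAAR1 plus Gα16; Detection: Fluo-8 fluorescence, 5 s baseline then 140 s kinetic read; Schedule: 17-24 h plating, Fluo-8 75 min 37 °C, 30 min RT; Read-out basis: % activation from peak over basal fluorescence ratio, DMSO-to-PEA scaled.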
OX1R antag-1: human HCRTR1 antagonism. CHO/OX1R cells, Fluo-8 calcium fluorescence, orexin A. inhibition, % at 5 µM. 330,000 tested, 0.43% active. AID 434989;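 active = inhibition above its plate's threshold, mean inhibition of all tested compounds on the plate plus 3 SD, cut at about 37% in these data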
TAAR1 antag: human TAAR1 antagonism; Q96RJ0; CHO RD-HGA16 TAAR1, Fluo-8 calcium fluorescence, antagonist; inhibition, % at 3 µM; 360,000 tested, 1.5% active;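 active = inhibition above a per-plate cutoff, the mean inhibition of test compounds on that plate plus 3 SD, cut at about 49% in these data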
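Test system: CHO RD-HGA16 cells bearing hTAAR1 | Reagent: β-PEA, EC80 | Compound dosing: 3 µM, single point | Schedule: Dye loading 75 min at 37 °C, then 30 min room temperature | Signal: Calcium fluorescence with Fluo-8 | Evaluation: Percent inhibition of PEA-evoked calcium signal, max/basal emission ratio | Control set: DMSO-only wells and EC80 β-PEA-stimulated wells | Repeats: Singlicate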
GPR7 antagonist: human neuropeptides B/W receptor 1 antagonism. P48145. GPR7-expressing cells, fluorescence antagonist assay. inhibition, % at 4.4 µM. 290,000 tested, 1.1% active. AID 1861; in the data active = inhibition above about 16%, passing the limit was not always enough;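 also: cells stimulated with the agonist NPW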
Target sequence (P48145 whole entry, looked up): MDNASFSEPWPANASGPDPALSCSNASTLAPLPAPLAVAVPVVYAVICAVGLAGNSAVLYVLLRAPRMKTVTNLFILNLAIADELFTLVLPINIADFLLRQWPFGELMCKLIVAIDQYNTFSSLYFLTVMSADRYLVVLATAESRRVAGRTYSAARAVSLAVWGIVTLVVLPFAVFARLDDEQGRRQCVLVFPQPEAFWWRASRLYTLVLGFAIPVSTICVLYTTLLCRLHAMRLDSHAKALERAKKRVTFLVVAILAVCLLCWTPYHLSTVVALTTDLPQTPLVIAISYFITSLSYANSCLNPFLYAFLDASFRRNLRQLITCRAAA
CHO parental Ca: signal in parental CHO cells, OX1R antagonist counter-screen | inhibition, % at 5.6 µM | parental CHO-K1, ATP-induced calcium, Fluo-8 fluorescence | 330,000 tested, 0.63% active | AID 463079;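 active = inhibition above that plate's mean sample inhibition plus 3 SD, cut at about 26% in these data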
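Test system: untransfected parental CHO cell line; also added: ATP stimulus; dosing: 5.6 µM, single dose; signal: calcium-sensitive Fluo-8 fluorescence; measure: percent inhibition of ATP-evoked calcium rise, normalized to controls; benchmarks: low control ATP plus DMSO, high control DMSO only; replication: one well per compound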
OX1R antag-2: blocks the human orexin 1 receptor | O43613 | OX1R-expressing cells, FRET antagonist read-out | inhibition, % at 6.6 µM | 330,000 tested, 1.8% active | AID 485270; in the data active = inhibition mostly above about 38%, no sharp cut-off; inactive = mostly below about 40%
GPR7 antag cf: confirmation of human GPR7 antagonists; shares compounds with GPR7 antagonist; GPR7-expressing cells, calcium fluorescence antagonist mode; inhibition, % at 4.4 µM; 2,400 tested, 52% active; AID 1952; in the data active = inhibition above about 24%;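 also: stimulated with the GPR7 agonist NPW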
MCHR1 antagonist: MCHR1 (human) antagonism in GPR7 counter-screen; 2,400 tested, 62% active; shares compounds with GPR7 antagonist; MCHR1-expressing cells, fluorescence antagonist assay; inhibition, % at 4.4 µM; in the data active = inhibition above about 22%
Numbers stand for hits; - = inactive; . = no result given. An excerpt weighted towards active compounds, which were near 4.6% of everything screened.

SMILES | TAAR1 agonist | OX1R antag-1 | TAAR1 antag | GPR7 antagonist | CHO parental Ca | OX1R antag-2 | GPR7 antag cf | MCHR1 antagonist
CCn1c(SCC(=O)Nc2ccccc2)nc2c(c1=O)SCC2 | - | . | - | . | . | . | . | .
CC1(c2nnc(-c3ccncc3)o2)CC(c2c(Cl)cccc2Cl)=NO1 (configuration not stated) | - | - | - | . | - | - | . | .
COc1ccc(CCNC(=O)c2ccc3c(c2)N(Cc2ccc(F)cc2)CCS3)cc1OC | - | - | 59 | 29 | - | - | 31 | 50
O=C(C(=O)N1CCN(C(=O)c2ccco2)CC1)c1ccccc1 | - | . | - | . | . | . | . | .
COC(=O)[C@]12C[C@H](CC(=O)N3CCSCC3)C(=O)N(Cc3ccc4c(c3)OCO4)C1=C[C@H](C(C)(C)C)O[C@@H]2C | - | . | - | . | . | . | . | .
Cc1cccc(N=C2NC(=O)c3cc([N+](=O)[O-])ccc32)c1 | - | - | - | - | - | 70 | . | .
CCOc1ccccc1NC(=O)C(NCC1(N2CCCCC2)CCCCC1)c1ccccc1 (configuration not stated) | - | - | - | 27.6 | - | - | 24.6 | -
COc1ccc(N2CCN(c3oc(COc4ccccc4)nc3C#N)CC2)cc1 | - | - | - | 43.6 | - | - | 48.6 | 46.1
COc1cccc(C(C)(O)c2nc(-c3cccc(NC(C)=O)c3)cs2)c1 (configuration not stated) | - | . | - | . | . | . | . | .
CC1CCCC(NC(=O)CNC(=S)N(Cc2ccccc2)Cc2cccs2)C1C (configuration not stated) | - | - | - | 21.6 | - | - | 32.0 | 24.1
O=C(CNC(=O)c1ccc2c(c1)OCO2)N/N=C/c1cc(Br)ccc1O | - | - | - | - | - | 48.0 | . | .
COc1ccc(S(=O)(=O)N2CCC(C(=O)NCc3ccco3)CC2)cc1 | - | - | - | 80.3 | - | - | 24.3 | -
N#Cc1ccc(CSc2nnc(Cc3cccs3)n2Cc2ccco2)cc1 | . | - | . | 24.6 | - | - | 27.8 | -
CC1CCCN(C(=S)Nc2ccc(S(=O)(=O)N3CCCCC3)cc2)C1 (configuration not stated) | - | - | - | - | - | - | . | .
Clc1ccc(Cn2ncc3c(NCc4ccco4)ncnc32)c(Cl)c1 | - | - | 53.3 | 28.0 | - | - | 36.9 | 55.5
CC(C)CC(=O)NC(=S)Nc1ccc(S(=O)(=O)NC(C)(C)C)cc1 | - | - | - | - | - | - | . | .
CCOC(=O)CCS(=O)(=O)c1ccc(-c2ccc(S(=O)(=O)CCC(=O)OCC)cc2)cc1 | - | - | - | 31 | - | - | 44 | 49
O=C(O)CCc1ccc(-c2ccccc2)n1NC(=O)c1sc2ccccc2c1Cl | - | - | - | - | - | 40.7 | . | .
CC(=O)N1CN(C2CCCC2)Cc2c1sc1c2CCCC1 | - | - | - | 24 | - | - | - | -
CCCC(c1nnnn1C1CCCCC1)N1CCN(C2CCCC2)CC1 (configuration not stated) | - | - | - | 22 | - | - | - | -
C=CCN(C(=O)c1csnn1)C(C(=O)NCc1ccccc1)c1cccs1 (configuration not stated) | - | - | - | - | - | - | . | .
O=C(NC(c1ccccc1)c1ccsc1)C1CCN(Cc2ccc(Oc3ccccc3)cc2)CC1 (configuration not stated) | - | . | - | . | . | . | . | .
CN1CC[C@@H]2CN(S(=O)(=O)c3ccccc3)[C@H](c3ccccc3Br)C[C@@H]21 | - | . | - | . | . | . | . | .
O=C(Nc1nc2ccccc2s1)C1CCN(S(=O)(=O)c2cc([N+](=O)[O-])ccc2Cl)CC1 | - | 51 | - | 32 | 80 | 84 | 75 | 75
CCCCNC(=O)C1(C)CCN1C(=O)c1cc2ccccc2s1 (configuration not stated) | - | . | - | . | . | . | . | .
SMILES | TAAR1 agonist | OX1R antag-1 | TAAR1 antag | GPR7 antagonist | CHO parental Ca | OX1R antag-2 | GPR7 antag cf | MCHR1 antagonist
COc1ccccc1N(CC(=O)Nc1cccnc1)S(=O)(=O)c1ccccc1 | - | - | - | - | - | - | . | .
O=S(Cc1ccc(Cl)cc1)c1ccccc1 (configuration not stated) | - | . | - | . | . | . | . | .
N#CC(c1ccc(Cl)cc1)c1ccc2c(C(F)(F)F)cc(C(F)(F)F)nc2n1 (configuration not stated) | - | - | - | 33.2 | - | - | 58.5 | 50.5
COc1cc(OC)c(S(=O)(=O)N2CCCCC2)cc1S(=O)(=O)N1CCCCC1 | - | - | - | 47.7 | - | - | 46.3 | -
Cc1ccc(CNC(=O)C2CC(c3cccc([N+](=O)[O-])c3)=NO2)cc1 (configuration not stated) | - | - | - | 32 | - | - | - | 34
CCOCCCNC(=O)/C(C#N)=C/c1ccc(Cl)c([N+](=O)[O-])c1 | - | - | - | - | - | - | . | .
Cc1ccc(S(=O)(=O)N2C3CCCCC3O[C@H]2CC(=O)OCc2ccccc2)cc1 (some centres not stated) | - | . | - | . | . | . | . | .
O=c1c2[nH]c3ccccc3c2ncn1Cc1ccco1 | - | - | - | - | - | - | . | .
COc1ccc(CNC(=O)c2sc(=O)n(Cc3cc(Cl)ccc3OC)c2C)cc1 | - | . | - | . | . | . | . | .
CCOC(=O)C1(COCc2ccccc2)CCCCC1=O (configuration not stated) | - | . | - | . | . | . | . | .
COc1ccc(-c2ccc(=O)n(Cc3ccc([N+](=O)[O-])cc3)n2)cc1 | - | - | - | 36.2 | - | - | 52.0 | 82.8
COc1ccccc1N(C(=O)CNC(=O)c1ccco1)C(C(=O)NC1CCCC1)c1ccco1 (configuration not stated) | - | - | - | 24.4 | - | - | - | -
CCN1C(=O)c2cccc3c(S(=O)(=O)NCc4ccccc4)ccc1c23 | - | - | - | . | - | - | . | .
Cc1ccc([N+](=O)[O-])cc1N=C1C(=O)Nc2ccccc21 | - | - | - | - | - | - | . | .
CC(C)(C)S(=O)N1C[C@H]2CC(=O)C(CCO)=C2[C@@H]1CCO (some centres not stated) | - | . | - | . | . | . | . | .
Cc1nc(NC(C)c2ccccc2)c2c3c(sc2n1)CCC3 (configuration not stated) | . | - | . | 26.9 | - | - | 28.1 | 29.4
CCc1ccc(/C=C2/C(=O)N(C)C(=S)N2CC(=O)OC)s1 | - | - | - | 26.9 | - | - | - | -
CC(C)(C)OC(=O)N1CCC(c2c(C(=O)NCC3CCN(C4CCCC4)C3)cnn2-c2ccccc2Cl)CC1 (configuration not stated) | - | - | - | 44.4 | - | - | 49.1 | 22.6
CCOc1ccc(CN(C)CC(O)COC(c2ccc(OC)cc2)c2ccc(OC)cc2)cc1 (configuration not stated) | - | - | - | 31 | - | - | 33 | 45
